The source made the active and inactive calls. No cut-off for these calls is given here.
Experiments:
[1] = Cytotoxicity against human SU-DHL6 cells assessed as growth inhibition after 72 hrs by CellTiter-Glo luminescent cell viability assay; type: functional, SU-DHL-6; conditions: Homo sapiens, SU-DHL-6, 72 h
Summary of the method: (§1)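 Lymphoma cells seeded at 5000 cells/well, incubated 24 h, then exposed to compounds for 72 h. Viability read by CellTiter-Glo luminescence. GI50 from dose−response curves, mean of two or three independent experiments in triplicate.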

[2] = biological target: T1, Receptor tyrosine-protein kinase erbB-4 (Homo sapiens, UniProt Q15303); assay: Inhibition of HER4 (unknown origin) after 1 hr by HTRF assay
Summary of the method: (§2)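 Recombinant kinases tested by HTRF KinEase protocol. Enzyme preincubated with inhibitor for a fixed 10 min. IC50 values are means of duplicates.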

[3] = Clearance in ICR mouse at 1 mg/kg, iv by LC-MS analysis; type: ADME, organism-based; design: dose 1 mg/kg, route intravenous; conditions: in vivo
Summary of the method: (§3)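 ICR mice (n = 3) given a single intravenous injection at 1 mg/kg. Blood sampled at various time points and analyzed by LC−MS to derive t1/2, CL and Vss.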

DOHH-2 = assay: Antitumor activity against human DOHH2 cells xenografted in iv dosed CB17 SCID mouse assessed as tumor growth inhibition administered as qd for 14 days measured over 14 days of compound treatment; type: functional, organism-based
[4] = Cytotoxicity against human DOHH2 cells assessed as growth inhibition after 72 hrs by CellTiter-Glo luminescent cell viability assay; type: functional, DOHH-2; conditions: Homo sapiens, DOHH-2, 72 h; summary of the method: as §1
[5] = Stability of the compound in FaSSIF assessed as compound remaining at 1 uM measured at 24 hrs by LC-MS analysis; type: ADME; conditions: read-out: Stability
Summary of the method: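 Compound solutions in FaSSIF shaken at 350 rpm at 37 °C. Samples taken at 2, 6, 10 and 24 h and quantified by LC−MS as % remaining.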

[6] = biological target: Cytoplasmic tyrosine-protein kinase BMX (Homo sapiens, UniProt P51813); assay: Inhibition of Bmx (unknown origin) after 1 hr by HTRF assay; summary of the method: as §2
[7] = Antitumor activity against human DOHH2 cells xenografted in CB17 SCID mouse assessed as tumor growth inhibition at 10 mg/kg, iv qd administered for 14 days measured over 14 days of compound treatment relative to vehicle-treated control; conditions: DOHH-2, iv, 336 h, read-out: TGI
MM1R = assay: Cytotoxicity against human MM1R cells assessed as growth inhibition at 1 to 10 uM after 72 hrs by CellTiter-Glo luminescent cell viability assay; type: functional, cell-based
Homo sapiens = species: Homo sapiens; assay: Inhibition of VEGFR (unknown origin) at 0.5 uM by [33P]-ATP filter binding assay
Summary of the method: (§4)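 Kinase panel of 18 enzymes; inhibition tested at 0.5 μM. Values are means of duplicates.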

[8] = Antitumor activity against human DOHH2 cells xenografted in CB17 SCID mouse assessed as tumor growth inhibition at 20 mg/kg, iv qd administered for 14 days measured over 14 days of compound treatment relative to vehicle-treated control; conditions: DOHH-2, iv, 336 h, read-out: TGI
[9] = biological target: Mitogen-activated protein kinase 14 (Homo sapiens) (UniProt Q16539); assay: Inhibition of P38-alpha MAPK (unknown origin) at 0.5 uM by [33P]-ATP filter binding assay; summary of the method: as §4
[10] = biological target: Tyrosine-protein kinase Lck (Homo sapiens) (UniProt P06239); assay: Inhibition of Lck (unknown origin) at 0.5 uM by [33P]-ATP filter binding assay; summary of the method: as §4
Mus musculus = assay: Toxicity in CB17 SCID mouse xenografted with human DOHH2 cells assessed as body weight fluctuations at 10 mg/kg, iv qd administered for 14 days measured over 14 days of compound treatment; type: organism-based, DOHH-2; design: dose 10 mg/kg, route intravenous; conditions: in vivo, 336 h
Summary of the method: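 Female CB17/SCID mice carried subcutaneous DoHH2 xenografts (5 × 10⁶ cells injected), randomised at ~167 mm³ mean tumour volume into four groups (n = 6/group). Compound was given intravenously via the tail vein once daily for 14 consecutive days. Body weights were tracked over time throughout the study.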

[11] = biological target: T2, Tyrosine-protein kinase BTK (Homo sapiens, UniProt Q06187); assay: Irreversible inhibition of Btk phosphorylation at Tyr551 in human Ramos cells at 1 uM incubated for 1 hr followed by compound washout with fresh media measured after 2 hrs by Western blot analysis; type: cell-based
Summary of the method: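 Ramos cells (5 × 10⁵) seeded overnight, treated with compound 1 h, then washed out with fresh media for 2 h. Cells stimulated with goat anti-human IgM for 3−5 min, lysed by boiling in SDS buffer, and Btk Tyr551 phosphorylation assessed by Western blot.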

[12] = Volume of distribution at steady state in ICR mouse at 1 mg/kg, iv by LC-MS analysis; type: ADME, organism-based; design: dose 1 mg/kg, route intravenous; conditions: in vivo, read-out: Vdss; summary of the method: as §3
[13] = biological target: T2, Tyrosine-protein kinase BTK; assay: Binding affinity to Btk kinase domain (387 to 659) (unknown origin) assessed as compound-protein covalent adduct formation at 1:3 protein to compound molar ratio at 4 degC after 1 hr by LC-MS analysis
Summary of the method: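 Btk kinase domain (residues 387−659, MW 32136) incubated with 3 equiv of compound at 4 °C for 1 h. Mass spectrometry of the intact protein checked for mass peak shift consistent with 1-to-1 protein−compound adducts.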

[14] = biological target: Tyrosine-protein kinase Blk (Homo sapiens, UniProt P51451); assay: Inhibition of Blk (unknown origin) after 1 hr by HTRF assay; summary of the method: as §2
[15] = Binding affinity to glutathione in PBS buffer assessed as glutathione-compound adduct formation at 100 uM at pH 7.4 at 37 degC after 2 hrs
Summary of the method: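 Compound (100 μM) incubated with 5 mM glutathione in PBS, pH 7.4, at 37 °C. Checked for GSH−compound adducts after 2 h.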

[16] = Clearance in mouse liver microsomes by LC-MS/MS analysis; type: ADME; conditions: read-out: CLH
Summary of the method: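 Liver microsomes incubated with compound and NADPH at 37 °C. Samples taken at several time points, centrifuged, and supernatants analyzed by LC−MS/MS. t1/2 and CL calculated by first-order kinetics. Testosterone, propranolol and clozapine served as positive controls.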

[17] = biological target: Tyrosine-protein kinase CSK (Homo sapiens) (UniProt P41240); assay: Inhibition of CSK (unknown origin) at 0.5 uM by [33P]-ATP filter binding assay; summary of the method: as §4
[18] = biological target: Tyrosine-protein kinase SYK (Homo sapiens) (UniProt P43405); assay: Inhibition of SYK (unknown origin) at 0.5 uM by [33P]-ATP filter binding assay; summary of the method: as §4
[19] = biological target: Epidermal growth factor receptor (Homo sapiens, UniProt P00533); assay: Inhibition of EGFR (unknown origin) after 1 hr by HTRF assay
Summary of the method: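 Commercial recombinant kinase, assayed in the HTRF KinEase format following the kit protocol. Enzyme and inhibitor were preincubated for a fixed 10 min before the reaction.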

[20] = biological target: Protein kinase C alpha type (Homo sapiens) (UniProt P17252); assay: Inhibition of PKC-alpha (unknown origin) at 0.5 uM by [33P]-ATP filter binding assay; summary of the method: as §4
[21] = biological target: T1, Receptor tyrosine-protein kinase erbB-4; assay: Inhibition of HER4 (unknown origin) at 0.5 uM by [33P]-ATP filter binding assay; summary of the method: as §4
JVM-3 = assay: Cytotoxicity against human JVM-3 cells assessed as growth inhibition at 1 to 10 uM after 72 hrs by CellTiter-Glo luminescent cell viability assay; type: functional, cell-based

T2 sequence (Q06187 whole entry): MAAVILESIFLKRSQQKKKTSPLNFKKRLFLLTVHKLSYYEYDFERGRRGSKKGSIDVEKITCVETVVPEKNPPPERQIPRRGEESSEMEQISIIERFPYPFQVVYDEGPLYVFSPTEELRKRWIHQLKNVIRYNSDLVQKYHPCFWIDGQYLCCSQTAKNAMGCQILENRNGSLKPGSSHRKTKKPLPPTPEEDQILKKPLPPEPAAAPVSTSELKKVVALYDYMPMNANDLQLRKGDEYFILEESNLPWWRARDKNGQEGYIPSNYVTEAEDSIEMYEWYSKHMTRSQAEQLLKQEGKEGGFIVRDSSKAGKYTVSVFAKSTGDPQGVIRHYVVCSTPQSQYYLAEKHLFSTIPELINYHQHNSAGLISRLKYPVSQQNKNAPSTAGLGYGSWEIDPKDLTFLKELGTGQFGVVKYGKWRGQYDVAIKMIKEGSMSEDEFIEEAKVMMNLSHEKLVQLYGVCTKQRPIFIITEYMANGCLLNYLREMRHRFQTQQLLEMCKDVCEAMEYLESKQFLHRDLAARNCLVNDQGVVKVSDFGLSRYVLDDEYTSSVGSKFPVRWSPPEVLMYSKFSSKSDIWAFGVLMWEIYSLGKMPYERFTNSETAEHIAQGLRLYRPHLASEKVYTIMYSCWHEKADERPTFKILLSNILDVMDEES
T1 sequence (Q15303 whole entry): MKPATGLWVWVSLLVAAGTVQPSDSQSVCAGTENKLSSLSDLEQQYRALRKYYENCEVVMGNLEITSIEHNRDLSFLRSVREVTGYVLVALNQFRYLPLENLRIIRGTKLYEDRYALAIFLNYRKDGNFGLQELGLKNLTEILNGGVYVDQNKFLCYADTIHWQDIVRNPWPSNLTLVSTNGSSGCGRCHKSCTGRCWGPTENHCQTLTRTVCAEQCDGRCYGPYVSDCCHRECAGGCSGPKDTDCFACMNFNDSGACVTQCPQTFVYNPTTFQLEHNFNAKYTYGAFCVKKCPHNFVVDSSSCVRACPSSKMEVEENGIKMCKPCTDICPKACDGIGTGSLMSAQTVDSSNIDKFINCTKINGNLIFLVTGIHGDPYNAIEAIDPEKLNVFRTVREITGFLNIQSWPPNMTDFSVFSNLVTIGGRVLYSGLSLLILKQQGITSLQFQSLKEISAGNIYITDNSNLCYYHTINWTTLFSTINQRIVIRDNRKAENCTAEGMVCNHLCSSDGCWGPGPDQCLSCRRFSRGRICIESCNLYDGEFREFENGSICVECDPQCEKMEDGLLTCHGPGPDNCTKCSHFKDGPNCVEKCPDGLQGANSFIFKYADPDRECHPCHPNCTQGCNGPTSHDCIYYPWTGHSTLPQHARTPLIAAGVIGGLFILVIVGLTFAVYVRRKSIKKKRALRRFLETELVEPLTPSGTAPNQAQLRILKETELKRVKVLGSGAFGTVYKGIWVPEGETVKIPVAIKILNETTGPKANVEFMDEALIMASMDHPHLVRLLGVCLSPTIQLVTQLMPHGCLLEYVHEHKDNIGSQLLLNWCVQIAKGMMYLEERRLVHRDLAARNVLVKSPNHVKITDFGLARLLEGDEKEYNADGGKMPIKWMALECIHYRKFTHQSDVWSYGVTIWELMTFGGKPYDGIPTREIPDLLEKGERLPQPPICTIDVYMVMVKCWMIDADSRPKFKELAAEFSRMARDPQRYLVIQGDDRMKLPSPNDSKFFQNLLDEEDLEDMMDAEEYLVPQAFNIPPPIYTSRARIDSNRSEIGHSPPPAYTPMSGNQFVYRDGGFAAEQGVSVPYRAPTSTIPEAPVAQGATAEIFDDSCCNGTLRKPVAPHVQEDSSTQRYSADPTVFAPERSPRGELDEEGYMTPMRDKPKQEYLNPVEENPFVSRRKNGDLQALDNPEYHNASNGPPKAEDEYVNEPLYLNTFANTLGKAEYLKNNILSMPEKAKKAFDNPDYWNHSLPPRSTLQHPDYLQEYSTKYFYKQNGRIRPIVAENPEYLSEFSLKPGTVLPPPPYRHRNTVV
Tyrosine-protein kinase CSK (Homo sapiens), sequence (P41240 2-450 limits assumed): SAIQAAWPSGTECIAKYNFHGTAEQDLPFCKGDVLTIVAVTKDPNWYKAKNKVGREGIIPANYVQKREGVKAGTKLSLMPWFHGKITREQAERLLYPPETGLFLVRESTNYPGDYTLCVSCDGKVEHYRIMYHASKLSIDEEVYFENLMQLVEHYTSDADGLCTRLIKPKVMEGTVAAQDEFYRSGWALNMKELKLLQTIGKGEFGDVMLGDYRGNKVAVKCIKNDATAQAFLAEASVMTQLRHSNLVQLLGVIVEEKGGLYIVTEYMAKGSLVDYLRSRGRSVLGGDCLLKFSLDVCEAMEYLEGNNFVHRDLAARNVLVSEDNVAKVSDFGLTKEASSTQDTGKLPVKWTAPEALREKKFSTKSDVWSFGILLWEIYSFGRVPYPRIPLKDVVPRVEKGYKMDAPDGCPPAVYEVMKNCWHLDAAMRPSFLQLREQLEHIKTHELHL
Tyrosine-protein kinase Blk, sequence (P51451 whole entry): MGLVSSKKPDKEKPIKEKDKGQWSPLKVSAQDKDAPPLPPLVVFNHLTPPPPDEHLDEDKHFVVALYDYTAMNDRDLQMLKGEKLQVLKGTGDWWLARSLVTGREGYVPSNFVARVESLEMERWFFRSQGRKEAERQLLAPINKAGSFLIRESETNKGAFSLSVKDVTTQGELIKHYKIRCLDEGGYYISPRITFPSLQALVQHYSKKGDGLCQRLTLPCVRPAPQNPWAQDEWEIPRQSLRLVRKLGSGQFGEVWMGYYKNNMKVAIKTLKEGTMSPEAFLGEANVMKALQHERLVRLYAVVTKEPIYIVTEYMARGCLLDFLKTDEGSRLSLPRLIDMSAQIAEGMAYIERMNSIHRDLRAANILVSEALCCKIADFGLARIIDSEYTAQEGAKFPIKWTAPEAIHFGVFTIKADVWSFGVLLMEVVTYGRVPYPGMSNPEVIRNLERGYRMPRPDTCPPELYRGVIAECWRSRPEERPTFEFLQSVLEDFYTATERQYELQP
Epidermal growth factor receptor, sequence (P00533 whole entry): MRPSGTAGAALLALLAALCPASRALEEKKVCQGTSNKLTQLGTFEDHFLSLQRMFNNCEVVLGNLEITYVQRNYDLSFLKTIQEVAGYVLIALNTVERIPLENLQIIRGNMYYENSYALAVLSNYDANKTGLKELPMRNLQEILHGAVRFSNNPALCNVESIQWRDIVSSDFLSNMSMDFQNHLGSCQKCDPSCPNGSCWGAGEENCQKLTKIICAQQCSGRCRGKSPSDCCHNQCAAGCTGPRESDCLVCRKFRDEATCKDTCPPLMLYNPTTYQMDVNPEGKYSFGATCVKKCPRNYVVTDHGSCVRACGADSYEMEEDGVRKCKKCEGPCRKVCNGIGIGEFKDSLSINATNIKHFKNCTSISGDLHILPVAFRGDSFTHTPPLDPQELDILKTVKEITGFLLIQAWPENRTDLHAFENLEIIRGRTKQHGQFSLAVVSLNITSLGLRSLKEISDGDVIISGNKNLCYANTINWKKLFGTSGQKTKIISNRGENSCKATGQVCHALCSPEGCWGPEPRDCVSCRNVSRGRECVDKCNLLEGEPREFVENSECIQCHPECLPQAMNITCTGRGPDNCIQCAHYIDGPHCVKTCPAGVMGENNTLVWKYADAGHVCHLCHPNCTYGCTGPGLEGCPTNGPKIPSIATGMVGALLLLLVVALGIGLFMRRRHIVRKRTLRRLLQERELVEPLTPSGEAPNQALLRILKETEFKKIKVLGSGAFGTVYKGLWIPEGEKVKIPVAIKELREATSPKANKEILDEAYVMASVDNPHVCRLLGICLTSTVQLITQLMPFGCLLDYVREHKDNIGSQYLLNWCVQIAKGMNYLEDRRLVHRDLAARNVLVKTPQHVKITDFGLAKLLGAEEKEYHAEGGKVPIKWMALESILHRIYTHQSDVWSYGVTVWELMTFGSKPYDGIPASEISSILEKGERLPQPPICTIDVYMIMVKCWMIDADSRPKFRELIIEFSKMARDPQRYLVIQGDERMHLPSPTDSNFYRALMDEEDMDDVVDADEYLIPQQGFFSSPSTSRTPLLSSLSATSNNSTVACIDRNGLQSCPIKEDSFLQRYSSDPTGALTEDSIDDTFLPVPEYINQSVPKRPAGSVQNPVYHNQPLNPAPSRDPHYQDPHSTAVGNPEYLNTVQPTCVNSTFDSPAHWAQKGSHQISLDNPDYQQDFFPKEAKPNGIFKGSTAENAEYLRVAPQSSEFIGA
Mitogen-activated protein kinase 14 (Homo sapiens), sequence (Q16539 whole entry): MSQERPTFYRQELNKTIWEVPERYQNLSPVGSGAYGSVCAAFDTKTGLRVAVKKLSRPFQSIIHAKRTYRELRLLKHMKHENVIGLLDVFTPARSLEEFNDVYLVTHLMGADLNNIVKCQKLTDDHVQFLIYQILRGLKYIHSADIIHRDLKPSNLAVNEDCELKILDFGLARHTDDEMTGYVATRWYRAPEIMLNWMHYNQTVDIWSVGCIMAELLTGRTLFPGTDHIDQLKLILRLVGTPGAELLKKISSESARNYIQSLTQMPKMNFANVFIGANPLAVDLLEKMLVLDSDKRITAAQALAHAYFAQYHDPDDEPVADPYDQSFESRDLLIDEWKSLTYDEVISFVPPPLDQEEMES
Tyrosine-protein kinase Lck (Homo sapiens), sequence (P06239 2-509 limits assumed): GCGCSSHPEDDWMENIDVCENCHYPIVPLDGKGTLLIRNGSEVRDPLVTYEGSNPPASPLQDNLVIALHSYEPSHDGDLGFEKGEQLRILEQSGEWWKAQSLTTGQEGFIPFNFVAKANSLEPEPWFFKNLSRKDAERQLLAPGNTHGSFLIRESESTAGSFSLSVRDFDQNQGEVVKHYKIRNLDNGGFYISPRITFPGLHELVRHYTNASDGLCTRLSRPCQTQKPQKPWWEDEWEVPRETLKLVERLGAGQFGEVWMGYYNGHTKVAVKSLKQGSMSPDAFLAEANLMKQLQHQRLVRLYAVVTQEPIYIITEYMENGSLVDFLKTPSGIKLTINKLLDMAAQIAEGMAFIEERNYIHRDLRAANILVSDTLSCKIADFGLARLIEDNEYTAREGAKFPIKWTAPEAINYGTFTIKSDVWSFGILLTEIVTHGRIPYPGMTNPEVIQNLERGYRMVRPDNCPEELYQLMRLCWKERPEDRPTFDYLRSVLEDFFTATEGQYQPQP

IC50 [2]: 5.5 nM
clearance [3]: 6.85 mL/min/kg
remaining at 24 h, 1 µM [5]: 94%
IC50 [6]: 1.9 nM
inhibition (Homo sapiens): Active
inhibition [9]: Active
inhibition [10]: Active
inhibition [11]: Active
Vd [12]: 0.2 L/kg
Activity [13]: Active
IC50 [14]: 2.7 nM
Activity [15]: inactive
microsomal CLint [16]: 25.7 µL/min/mg
inhibition [17]: Active
inhibition [18]: inactive
IC50 [19]: 11 nM
inhibition [20]: inactive
inhibition [21]: Active
SMILES: C=CC(=O)Nc1cccc(Nc2ncc(NC(=O)c3cc(NC(=O)c4cccc(C(F)(F)F)c4)ccc3C)cn2)c1
GI50 [1]: 38 nM
growth inhibition (GI) (DOHH-2): Dose-dependent effect
GI50 [4]: 73 nM
inhibition in vivo at 10 mg/kg [7]: 60%
growth inhibition (GI) (MM1R): Active
inhibition in vivo at 20 mg/kg [8]: 66%
Activity (Mus musculus): Non-toxic
growth inhibition (GI) (JVM-3): Active
